According to ChEMBL document CHEMBL5653623 (J Pharmacol Exp Ther, 2015):
pIC50: −log10 of the molar value. Activity calls are given as the source filed them. The calls are words filed in the database; no cut-off is given here.

Assays:
[1] = molecular target: Dual specificity protein kinase CLK2 (Homo sapiens, UniProt P49760); assay: Inhibition of CLK2 (unknown origin)
[2] = molecular target: 5-hydroxytryptamine receptor 2B (Homo sapiens, UniProt P41595); assay: Inhibition of serotonin 5-HT2B (unknown origin)
Method in brief: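 Radioligand binding selectivity screen was run at 10 μM, mean of three determinations. Where inhibition exceeded 50%, full concentration-displacement curves were run in triplicate and IC50 was obtained by nonlinear least-squares regression.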

[3] = AUC in C57Bl/6 mouse at 2 mg/kg, iv measured after 480 mins by LC-MS/MS analysis; assay type: ADME, organism-based; conditions: in vivo
Method in brief: (§1)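 Male C57Bl/6 mice (20-25 g) given a single IV dose (2 mg/kg) or oral dose (10 mg/kg). Blood was sampled at 5, 15, 30, 60, 120, 240, 360 and 480 min and plasma prepared by centrifugation. Plasma drug levels were measured by LC/MS/MS. Values are mean (CV%), N=3.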

[4] = AUC in C57Bl/6 mouse at 10 mg/kg, po measured after 480 mins by LC-MS/MS analysis; assay type: ADME, organism-based; conditions: in vivo; method in brief: as §1
[5] = MRT in C57Bl/6 mouse at 10 mg/kg, po measured after 480 mins by LC-MS/MS analysis; assay type: ADME, organism-based; conditions: in vivo; method in brief: as §1
[6] = Unbound fraction in C57Bl/6 mouse plasma; assay type: ADME, cell-free
Method in brief: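 Plasma and brain binding were determined by equilibrium dialysis at 1 μM.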

[7] = Unbound brain concentration in C57Bl/6 mouse at 10 mg/kg, po administered for 1 hr; assay type: ADME, organism-based; conditions: in vivo
[8] = molecular target: Leucine-rich repeat serine/threonine-protein kinase 2 (Mus musculus) (UniProt Q5S006); assay: In vivo inhibition of LRRK2 in C57Bl/6 mouse brain assessed as inhibition of pSer935 LRRK2 administered for 11 days and measured after 24 hrs by Western blotting analysis; assay type: functional, organism-based; conditions: dose 3-120 mg/kg, time 11.0 day
Method in brief: (§2)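 Male C57Bl/6 mice, singly housed on a reversed light cycle. Fed drug diet targeted to 3, 10, 30, 60 or 120 mg/kg/day (assuming 3 g/day intake), or untreated diet, for 11 days. Killed 4, 8 or 24 h after dark-cycle onset, n = 5 per group. Cortex immunoblotted for pSer935/total LRRK2 and total LRRK2/GAPDH. Total LRRK2 detected with MJFF2 antibody.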

[9] = molecular target: Leucine-rich repeat serine/threonine-protein kinase 2 (Mus musculus) (UniProt Q5S006); assay: In vivo inhibition of LRRK2 in C57Bl/6 mouse brain assessed as reduction in pSer935 LRRK2 administered for 11 days and measured after 4 hrs by Western blotting analysis; assay type: functional, organism-based; conditions: dose 3-120 mg/kg, time 11.0 day; method in brief: as §2
[10] = molecular target: Leucine-rich repeat serine/threonine-protein kinase 2 (Mus musculus) (UniProt Q5S006); assay: In vivo inhibition of LRRK2 in C57Bl/6 mouse brain assessed as total LRRK2 protein level at 3 to 120 mg/kg administered for 11 days and measured for 4 to 24 hrs by Western blotting analysis; assay type: functional, organism-based; conditions: dose 3-120 mg/kg, time 11.0 day; method in brief: as §2
[11] = molecular target: Leucine-rich repeat serine/threonine-protein kinase 2 (Mus musculus) (UniProt Q5S006); assay: In vivo inhibition of LRRK2 in C57Bl/6 mouse kidney assessed as total LRRK2 protein level at 30 to 120 mg/kg administered for 11 days and measured after 24 hrs by Western blotting analysis; assay type: functional, organism-based; conditions: dose 30-120 mg/kg, time 11.0 day
Method in brief: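 Same 11-day in-diet design in male C57Bl/6 mice: 3-120 mg/kg/day or untreated diet, killed 4, 8 or 24 h after dark-cycle onset, n = 5 per group. Kidneys dissected for Western blot of pSer935 and total LRRK2, with total LRRK2 detected by MJFF-2 antibody.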

[12] = Unbound brain concentration in C57Bl/6 mouse administered for 11 days; assay type: ADME, tissue-based; conditions: in vivo, 264 h, dose 3-100 mg/kg, time 11 day
Method in brief: (§3)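 Male C57Bl/6 mice, singly housed on a reversed 12 h light cycle, were fed diet formulated to give 3, 10, 30, 60 or 120 mg/kg/day (assumes 3 g/day intake) or untreated diet for 11 days. Body weight and food intake were monitored. Spontaneous locomotion and rearing were recorded over 60 min. On day 11, mice were euthanized 4, 8 or 24 h after dark onset and plasma and brain drug levels measured; n = 5 per group.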

[13] = Unbound plasma concentration in C57Bl/6 mouse administered for 11 days; assay type: ADME, cell-free; conditions: 264 h, dose 3-100 mg/kg, time 11 day; method in brief: as §3
[14] = Unbound plasma concentration in C57Bl/6 mouse administered for 11 days and measured after 24 hrs; assay type: ADME, cell-free; conditions: 264 h, time 11 day; method in brief: as §3
[15] = Effect on spontaneous locomotor activity in C57Bl/6 mouse assessed as rearing behaviour administered for 11 days by truScan photo beam activity system analysis; assay type: toxicity; conditions: in vivo, 264 h, time 11 day; method in brief: as §3
Mus musculus [16] = assay: Effect on behavioral phenotype in 8 weeks old MitoPark mouse assessed as locomotor activity at 30 mg/kg/day administered for 3 weeks and measured after 60 mins by truScan photo beam activity system analysis; assay type: functional, organism-based
Method in brief: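 MitoPark mice, 5 weeks old, were allocated by baseline 60-min LMA to untreated diet or diet targeting 30 mg/kg/day (reformulated every 3 weeks). Wild-type littermates received vehicle diet. Body weight and food intake were recorded weekly. 60-min LMA (distance, rearing) was run at 8, 11, 14 and 17 weeks of age.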

Mus musculus [17] = assay: Effect on behavioral changes in 8 weeks old MitoPark mouse striatum assessed as dopamine level at 30 mg/kg/day administered for 3 weeks by HPLC analysis; assay type: functional
Method in brief: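 Striatum from MitoPark mice on diet targeting 30 mg/kg/day or vehicle diet (wild-type littermate controls) was homogenized by sonication in 0.1 M acid at 0.1 g/mL. Samples were held 60 min at 4 °C and centrifuged. Dopamine, DOPAC and HVA were measured by HPLC with electrochemical detection against a 3,4-DHBA internal standard and standard curves. Mean ± SEM.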

Mus musculus [18] = assay: Effect on behavioral changes in 14 weeks old MitoPark mouse striatum assessed as TH level at 30 mg/kg/day by […] relative to control; assay type: functional
Method in brief: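 Striatal protein (20 μg) from diet-treated MitoPark and wild-type mice was denatured at 70 °C for 10 min and run on 3-8% Tris-acetate gels. Blots were probed with anti-tyrosine hydroxylase and anti-GAPDH overnight at 4 °C, then an HRP secondary. TH is expressed as % of control.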

[19] = molecular target: Leucine-rich repeat serine/threonine-protein kinase 2 (Mus musculus) (UniProt Q5S006); assay: In vivo inhibition of LRRK2 in 20 weeks old MitoPark mouse lung assessed as reduction in pSer935 LRRK2 level at 30 mg/kg/day administered for 15 weeks by Western blotting analysis; assay type: functional, organism-based
Method in brief: (§4)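 MitoPark mice on drug-containing diet targeted to 30 mg/kg/day from 5 weeks of age, with the diet reformulated every 3 weeks to hold the target. Untreated-diet MitoPark and wild-type littermate controls. Killed by CO2 at 20 weeks of age. Lung and kidney taken from 5 mice per group for pSer935 and total LRRK2 immunoblots.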

[20] = molecular target: Leucine-rich repeat serine/threonine-protein kinase 2 (Mus musculus) (UniProt Q5S006); assay: In vivo inhibition of LRRK2 in 20 weeks old MitoPark mouse lung assessed as reduction in total LRRK2 protein level at 30 mg/kg/day administered for 15 weeks by Western blotting analysis; assay type: functional, organism-based; method in brief: as §4
Mus musculus [21] = assay: Effect on histological changes in 20 weeks old MitoPark mouse kidney assessed as accumulation of pigment in renal cortical tubules at 30 mg/kg/day administered for 15 weeks by hematoxylin and eosin staining based microscopic analysis; assay type: functional, organism-based
Method in brief: (§5)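 MitoPark mice were fed diet targeting 30 mg/kg/day or vehicle for 15 weeks and euthanized at 20 weeks of age (n=5/group). Kidney and lung were fixed in 10% neutral buffered formalin, paraffin-embedded, sectioned at 5 µm, H&E-stained and examined microscopically.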

Mus musculus [22] = assay: Effect on histological changes in 20 weeks old MitoPark mouse lung assessed as slight enlargement of alveolar epithelial cells at 30 mg/kg/day administered for 15 weeks by hematoxylin and eosin staining based microscopic analysis; assay type: functional, organism-based; method in brief: as §5

Chain of Leucine-rich repeat serine/threonine-protein kinase 2 (Mus musculus) (Q5S006 whole entry): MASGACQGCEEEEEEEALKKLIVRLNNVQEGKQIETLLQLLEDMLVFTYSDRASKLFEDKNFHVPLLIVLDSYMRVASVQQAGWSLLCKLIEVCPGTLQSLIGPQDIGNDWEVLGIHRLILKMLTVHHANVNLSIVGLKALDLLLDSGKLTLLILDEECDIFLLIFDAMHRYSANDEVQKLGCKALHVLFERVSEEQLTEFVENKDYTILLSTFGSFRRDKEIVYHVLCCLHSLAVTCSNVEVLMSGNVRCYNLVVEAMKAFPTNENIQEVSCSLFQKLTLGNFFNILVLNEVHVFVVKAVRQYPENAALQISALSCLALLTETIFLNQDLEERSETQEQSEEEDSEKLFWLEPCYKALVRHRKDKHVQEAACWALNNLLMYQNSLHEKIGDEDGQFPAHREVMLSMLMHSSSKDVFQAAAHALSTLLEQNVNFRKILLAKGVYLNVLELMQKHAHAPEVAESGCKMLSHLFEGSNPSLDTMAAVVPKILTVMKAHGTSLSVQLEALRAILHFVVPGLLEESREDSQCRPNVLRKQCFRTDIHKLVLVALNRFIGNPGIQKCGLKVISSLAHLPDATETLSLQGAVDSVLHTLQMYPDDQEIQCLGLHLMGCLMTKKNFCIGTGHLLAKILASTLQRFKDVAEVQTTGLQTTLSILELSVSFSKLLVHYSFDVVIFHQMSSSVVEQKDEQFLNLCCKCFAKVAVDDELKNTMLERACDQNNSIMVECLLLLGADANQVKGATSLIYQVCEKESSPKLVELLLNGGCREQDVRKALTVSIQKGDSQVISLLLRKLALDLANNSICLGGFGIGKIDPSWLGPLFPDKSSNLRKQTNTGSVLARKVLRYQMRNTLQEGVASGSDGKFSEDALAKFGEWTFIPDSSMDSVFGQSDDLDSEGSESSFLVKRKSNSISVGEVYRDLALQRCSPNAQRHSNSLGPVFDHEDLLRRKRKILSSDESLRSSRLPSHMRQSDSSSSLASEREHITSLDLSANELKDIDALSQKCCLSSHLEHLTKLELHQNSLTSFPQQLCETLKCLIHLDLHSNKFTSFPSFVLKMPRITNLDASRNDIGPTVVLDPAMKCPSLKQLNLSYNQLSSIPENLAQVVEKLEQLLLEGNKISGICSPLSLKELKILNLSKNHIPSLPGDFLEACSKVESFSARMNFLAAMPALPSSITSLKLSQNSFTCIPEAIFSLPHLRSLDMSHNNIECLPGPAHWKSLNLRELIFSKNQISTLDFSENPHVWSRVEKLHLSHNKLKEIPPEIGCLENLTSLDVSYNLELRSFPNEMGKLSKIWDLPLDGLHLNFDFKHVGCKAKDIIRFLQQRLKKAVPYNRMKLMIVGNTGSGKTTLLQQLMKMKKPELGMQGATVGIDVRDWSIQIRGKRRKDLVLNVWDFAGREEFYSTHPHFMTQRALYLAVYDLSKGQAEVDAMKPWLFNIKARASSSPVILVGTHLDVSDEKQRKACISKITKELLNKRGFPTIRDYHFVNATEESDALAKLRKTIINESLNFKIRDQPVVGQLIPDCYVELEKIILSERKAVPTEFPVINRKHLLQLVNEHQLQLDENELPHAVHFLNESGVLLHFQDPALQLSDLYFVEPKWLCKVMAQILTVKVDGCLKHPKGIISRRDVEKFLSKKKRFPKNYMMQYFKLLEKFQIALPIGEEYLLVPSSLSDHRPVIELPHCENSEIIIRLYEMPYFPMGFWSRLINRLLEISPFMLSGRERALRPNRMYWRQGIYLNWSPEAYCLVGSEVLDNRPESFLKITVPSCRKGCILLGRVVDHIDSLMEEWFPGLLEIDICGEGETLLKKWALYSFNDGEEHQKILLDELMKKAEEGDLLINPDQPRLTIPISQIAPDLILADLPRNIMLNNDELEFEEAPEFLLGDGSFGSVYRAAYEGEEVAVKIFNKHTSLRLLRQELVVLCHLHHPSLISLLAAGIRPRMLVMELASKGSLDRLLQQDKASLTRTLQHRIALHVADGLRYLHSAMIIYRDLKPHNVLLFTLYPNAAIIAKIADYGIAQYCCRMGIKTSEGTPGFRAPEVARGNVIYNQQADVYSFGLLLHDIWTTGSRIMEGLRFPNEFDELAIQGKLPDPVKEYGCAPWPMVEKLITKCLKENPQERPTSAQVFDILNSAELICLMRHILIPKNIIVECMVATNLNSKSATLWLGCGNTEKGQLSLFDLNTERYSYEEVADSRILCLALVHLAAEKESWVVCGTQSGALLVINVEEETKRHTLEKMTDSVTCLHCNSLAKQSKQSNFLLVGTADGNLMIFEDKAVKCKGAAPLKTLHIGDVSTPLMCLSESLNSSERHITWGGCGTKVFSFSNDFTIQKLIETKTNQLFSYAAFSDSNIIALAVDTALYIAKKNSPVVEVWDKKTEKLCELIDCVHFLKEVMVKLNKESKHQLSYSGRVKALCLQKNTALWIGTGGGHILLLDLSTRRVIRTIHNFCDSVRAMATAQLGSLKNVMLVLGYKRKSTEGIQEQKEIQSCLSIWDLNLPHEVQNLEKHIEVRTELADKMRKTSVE
Chain of Dual specificity protein kinase CLK2 (P49760 whole entry): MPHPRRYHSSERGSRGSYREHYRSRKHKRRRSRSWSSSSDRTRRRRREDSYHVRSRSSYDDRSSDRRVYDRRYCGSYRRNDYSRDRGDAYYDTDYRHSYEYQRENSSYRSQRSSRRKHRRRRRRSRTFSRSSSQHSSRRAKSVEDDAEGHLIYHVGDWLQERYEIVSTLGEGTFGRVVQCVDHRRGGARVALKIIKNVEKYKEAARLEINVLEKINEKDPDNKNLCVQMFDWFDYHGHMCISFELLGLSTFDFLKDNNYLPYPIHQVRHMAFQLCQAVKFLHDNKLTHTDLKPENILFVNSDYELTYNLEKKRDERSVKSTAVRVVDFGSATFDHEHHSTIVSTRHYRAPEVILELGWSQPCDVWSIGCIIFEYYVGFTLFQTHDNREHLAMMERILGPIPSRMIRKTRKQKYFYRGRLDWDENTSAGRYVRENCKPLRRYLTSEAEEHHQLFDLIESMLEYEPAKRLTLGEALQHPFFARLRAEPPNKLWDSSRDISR
Chain of 5-hydroxytryptamine receptor 2B (P41595 whole entry): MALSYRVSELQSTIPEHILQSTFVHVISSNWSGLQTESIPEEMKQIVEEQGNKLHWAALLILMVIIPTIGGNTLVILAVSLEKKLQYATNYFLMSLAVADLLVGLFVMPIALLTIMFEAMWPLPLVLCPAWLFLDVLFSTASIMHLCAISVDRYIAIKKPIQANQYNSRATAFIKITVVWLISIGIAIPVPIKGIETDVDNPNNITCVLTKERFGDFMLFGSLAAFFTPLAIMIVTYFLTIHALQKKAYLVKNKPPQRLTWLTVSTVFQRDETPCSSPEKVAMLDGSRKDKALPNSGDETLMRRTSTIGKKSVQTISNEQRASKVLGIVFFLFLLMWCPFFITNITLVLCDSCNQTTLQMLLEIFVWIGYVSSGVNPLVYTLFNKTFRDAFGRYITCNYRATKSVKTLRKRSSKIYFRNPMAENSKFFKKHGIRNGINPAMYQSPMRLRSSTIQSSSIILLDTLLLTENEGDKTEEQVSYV

## C[C@@H]1CN(c2cc(-c3n[nH]c4ccc(OC5(C)CC5)cc34)ncn2)C[C@H](C)O1 [MLi-2]
[1]
  pIC50: 6.22
[2]
  pIC50: 5.92
[3]
  AUC at 8 h: 0.664 µM·h
[4]
  AUC at 8 h: 1.5 µM·h
[5]
  MRT: 11 h
[6]
  fraction unbound: 0.008
[7]
  Drug uptake(free): 25.4 nM
[8]
  inhibition: Dose-Dependent Effect
[9]
  inhibition: Dose-Dependent Effect
[10]
  inhibition: inactive
[11]
  inhibition: Active
[12]
  Drug uptake(free): Dose-Dependent Effect
[13]
  Drug uptake(free): Dose-Dependent Effect
[14]
  Drug uptake(free): Active
[15]
  Activity: Non-Toxic
Mus musculus [16]
  Activity: Active
Mus musculus [17]
  Activity: 1114 ng/g
Mus musculus [18]
  Activity: 42.6%
[19]
  inhibition: Active
[20]
  inhibition: Active
Mus musculus [21]
  Activity: inactive
Mus musculus [22]
  Activity: Active
